Positions count from the first letter of the chain named. Activity calls are given as the source filed them. No cut-off for these calls is given here.
What was measured:
[1] = biological target: Lysine-specific demethylase 5B (Homo sapiens) (UniProt Q9UGL1); assay: Inhibition of full length human wild type KDM5B transfected in HeLa cells assessed as increase in H3K4Me3 level measured after 24 hrs by cell analyser based immunofluorescence assay
[2] = test system: T1, Lysine-specific demethylase 4A (Homo sapiens), O75164 [H188A,E190A]; assay: Inhibition of FLAG tagged full length catalytically inactive human KDM4A H188A/E190A mutant transfected in HeLa cells assessed as change in H3K9Me3 level measured after 24 hrs by cell analyser based immunofluorescence assay
T1 sequence (whole entry): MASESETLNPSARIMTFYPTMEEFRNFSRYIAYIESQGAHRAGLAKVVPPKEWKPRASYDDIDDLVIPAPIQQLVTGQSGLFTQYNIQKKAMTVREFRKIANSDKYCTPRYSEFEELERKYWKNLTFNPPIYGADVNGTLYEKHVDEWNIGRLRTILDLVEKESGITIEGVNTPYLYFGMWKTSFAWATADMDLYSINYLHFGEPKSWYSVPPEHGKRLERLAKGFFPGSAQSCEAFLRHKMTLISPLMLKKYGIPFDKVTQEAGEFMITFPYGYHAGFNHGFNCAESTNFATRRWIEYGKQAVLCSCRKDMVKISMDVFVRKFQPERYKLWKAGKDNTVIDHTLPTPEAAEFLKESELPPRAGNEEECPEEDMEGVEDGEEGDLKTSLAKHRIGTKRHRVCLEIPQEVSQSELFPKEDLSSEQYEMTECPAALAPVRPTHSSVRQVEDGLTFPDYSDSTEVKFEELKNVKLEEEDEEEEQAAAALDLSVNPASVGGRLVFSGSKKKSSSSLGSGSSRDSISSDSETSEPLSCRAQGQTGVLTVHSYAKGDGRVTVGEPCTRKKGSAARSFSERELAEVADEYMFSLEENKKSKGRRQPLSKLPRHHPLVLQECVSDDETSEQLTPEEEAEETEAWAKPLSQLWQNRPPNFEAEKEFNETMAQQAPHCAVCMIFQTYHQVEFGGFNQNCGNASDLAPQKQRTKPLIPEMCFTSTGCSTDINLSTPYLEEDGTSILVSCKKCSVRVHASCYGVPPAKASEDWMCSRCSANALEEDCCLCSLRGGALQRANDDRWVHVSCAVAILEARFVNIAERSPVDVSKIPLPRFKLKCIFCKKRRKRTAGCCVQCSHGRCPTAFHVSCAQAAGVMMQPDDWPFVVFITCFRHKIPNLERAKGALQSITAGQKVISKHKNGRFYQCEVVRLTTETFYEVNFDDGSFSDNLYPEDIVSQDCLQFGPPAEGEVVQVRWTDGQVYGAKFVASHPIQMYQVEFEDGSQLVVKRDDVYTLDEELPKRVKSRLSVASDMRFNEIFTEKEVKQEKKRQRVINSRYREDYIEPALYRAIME
Procedure, shortened: (§1)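 HeLa cells grown in DMEM with 10% FBS, 37°C, 5% CO₂, seeded 6000 cells/well overnight. Compounds serially diluted 1:3 to 1:5 in medium with 20% FBS, DMSO held constant, then added for 24 h. Histone mark read by immunofluorescence imaging, 10 fields per well at 20X.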

[3] = test system: Lysine-specific demethylase 5B (Homo sapiens), Q9UGL1 [H499A,E501A]; assay: Inhibition of full length human catalytically inactive KDM5B H499A/E501A mutant transfected in HeLa cells assessed as change in H3K4Me3 level measured after 24 hrs by cell analyser based immunofluorescence assay; procedure, shortened: as §1
Lysine-specific demethylase 5B (Homo sapiens), Q9UGL1 [H499A,E501A], sequence (Q9UGL1 whole entry H499A/E501A): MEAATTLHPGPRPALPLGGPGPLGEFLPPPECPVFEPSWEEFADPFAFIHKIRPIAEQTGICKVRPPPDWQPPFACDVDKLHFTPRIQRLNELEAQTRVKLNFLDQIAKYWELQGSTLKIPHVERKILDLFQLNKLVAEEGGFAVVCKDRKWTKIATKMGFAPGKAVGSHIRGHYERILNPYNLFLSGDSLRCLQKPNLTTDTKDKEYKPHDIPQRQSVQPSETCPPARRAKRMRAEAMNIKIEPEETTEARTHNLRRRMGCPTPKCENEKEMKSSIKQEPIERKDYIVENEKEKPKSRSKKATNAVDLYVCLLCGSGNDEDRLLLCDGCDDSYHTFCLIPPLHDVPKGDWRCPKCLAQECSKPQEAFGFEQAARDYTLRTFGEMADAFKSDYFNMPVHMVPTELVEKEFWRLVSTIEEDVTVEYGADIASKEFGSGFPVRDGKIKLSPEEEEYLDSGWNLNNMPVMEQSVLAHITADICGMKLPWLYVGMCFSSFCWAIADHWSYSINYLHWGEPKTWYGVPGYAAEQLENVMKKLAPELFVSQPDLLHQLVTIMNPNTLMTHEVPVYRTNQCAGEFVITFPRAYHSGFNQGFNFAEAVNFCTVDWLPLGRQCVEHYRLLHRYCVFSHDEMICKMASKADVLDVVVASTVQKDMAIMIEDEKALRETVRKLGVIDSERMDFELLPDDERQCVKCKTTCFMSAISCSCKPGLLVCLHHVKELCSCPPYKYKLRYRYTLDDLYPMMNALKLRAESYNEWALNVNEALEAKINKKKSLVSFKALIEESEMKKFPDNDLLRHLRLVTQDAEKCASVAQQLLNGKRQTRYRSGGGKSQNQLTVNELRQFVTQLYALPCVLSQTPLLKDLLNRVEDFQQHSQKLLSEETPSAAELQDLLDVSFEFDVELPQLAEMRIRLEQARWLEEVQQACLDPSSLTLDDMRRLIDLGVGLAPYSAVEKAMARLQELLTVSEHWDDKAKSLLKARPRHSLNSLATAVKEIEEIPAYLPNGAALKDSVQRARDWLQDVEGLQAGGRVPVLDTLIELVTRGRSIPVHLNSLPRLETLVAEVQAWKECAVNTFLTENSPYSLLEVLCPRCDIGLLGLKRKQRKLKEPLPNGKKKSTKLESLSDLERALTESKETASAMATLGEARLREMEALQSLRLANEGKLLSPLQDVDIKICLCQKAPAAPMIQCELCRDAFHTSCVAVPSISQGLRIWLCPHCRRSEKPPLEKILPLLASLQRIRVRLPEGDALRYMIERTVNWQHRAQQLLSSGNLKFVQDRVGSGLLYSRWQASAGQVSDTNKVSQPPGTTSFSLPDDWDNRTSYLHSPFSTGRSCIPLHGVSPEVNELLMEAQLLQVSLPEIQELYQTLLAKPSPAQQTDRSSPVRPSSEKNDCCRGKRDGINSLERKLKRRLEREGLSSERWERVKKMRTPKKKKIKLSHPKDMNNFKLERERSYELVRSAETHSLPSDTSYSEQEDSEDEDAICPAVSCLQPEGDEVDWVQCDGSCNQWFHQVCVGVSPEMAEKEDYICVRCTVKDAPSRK

[4] = Drug metabolism in human LNCAP cells assessed as metabolite formation at 10 uM measured upto 120 hrs by UPHLC analysis; assay type: ADME, cell-based
Procedure, shortened: (§2)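 They were then given 10 μM compound or 0.1% DMSO vehicle. Media and trypsinised cell pellets were collected at 1, 6, 24, 48, 72 and 120 h, frozen at -80 °C, and analysed by UHPLC–Orbitrap MS using full MS/dd-MS² and full MS/AIF.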

[5] = Drug uptake in human LNCAP cells at 10 uM measured upto 120 hrs by UPHLC analysis; assay type: ADME, cell-based; conditions: TDE = time-dependent effect; procedure, shortened: as §2
[6] = biological target: T2, Lysine-specific demethylase 4A (Homo sapiens) (UniProt O75164); assay: Inhibition of FLAG tagged full length wild type human KDM4A transfected in HeLa cells assessed as increase in H3K9Me3 level measured after 24 hrs by cell analyser based immunofluorescence assay
T2 sequence (whole entry): T1 sequence (whole entry) with A188H, A190E

Lysine-specific demethylase 5B (Homo sapiens), sequence (Q9UGL1 whole entry): as the sequence (Q9UGL1 whole entry H499A/E501A) above, with A499H, A501E counted along it

Q: With `O=c1[nH]cnc2c(-n3cc(CCN4CCC5(CCc6ccccc65)CC4)cn3)cccc12` as the compound, how does the inhibition [1] read?
A: inactive

Q: And the inhibition [2]?
A: inactive

Q: And the inhibition [3]?
A: inactive

Q: What about the Drug metabolism [4] of the same compound?
A: Metabolite_Notdetected

Q: What about the Drug uptake [5] of the same compound?
A: Tde

Q: What about the inhibition [6] of the same compound?
A: inactive

Q: Which results are given for `O=c1[nH]cnc2c(-n3cc(CCN4CCC5(CCc6ccccc65)CC4)cn3)nccc12`?
A: inhibition [2]: inactive; inhibition [3]: inactive; Drug metabolism [4]: Metabolite_Notdetected; Drug uptake [5]: Tde

From ChEMBL document CHEMBL4350996, “C8-substituted pyrido[3,4-d]pyrimidin-4(3H)-ones: Studies towards the identification of potent, cell penetrant Jumonji C domain containing histone lysine demethylase 4 subfamily (KDM4) inhibitors, compound profiling in cell-based target engagement assays” (Eur J Med Chem, 2019)
